Common to all, as to assay type: cell-based
Experiment [1] can be described thus: Inhibition of Hedgehog signaling in mouse ASZ001 cells assessed as downregulation of Gli1 mRNA expression after 48 hrs by RT-PCR analysis. The conditions noted are these: ASZ001, 48 h. In a few lines: (§1)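 Gli1 mRNA dose-response after 48 h compound incubation, used to derive IC50 (μM). Each value comes from at least two separate experiments, each performed in triplicate.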

The nature of experiment [2]: Inhibition of Hedgehog signaling in mouse M210B4 cells assessed as downregulation of Gli1 mRNA expression after 24 hrs by RT-PCR analysis. The conditions noted are these: M210B4, 24 h. In a few lines:
(§2)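 Oxysterol-stimulated cells (20(S)- plus 22(S)-hydroxycholesterol, 5 μM each) were treated with compound across a dose range for 24 h. Gli1 and Ptch mRNA were normalized to ActinB, and IC50 values were derived. VD3 was dosed up to 10 μM.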

Experiment [3] deals with T1, Vitamin D3 receptor (Homo sapiens) (UniProt P11473).
T1 sequence (whole entry): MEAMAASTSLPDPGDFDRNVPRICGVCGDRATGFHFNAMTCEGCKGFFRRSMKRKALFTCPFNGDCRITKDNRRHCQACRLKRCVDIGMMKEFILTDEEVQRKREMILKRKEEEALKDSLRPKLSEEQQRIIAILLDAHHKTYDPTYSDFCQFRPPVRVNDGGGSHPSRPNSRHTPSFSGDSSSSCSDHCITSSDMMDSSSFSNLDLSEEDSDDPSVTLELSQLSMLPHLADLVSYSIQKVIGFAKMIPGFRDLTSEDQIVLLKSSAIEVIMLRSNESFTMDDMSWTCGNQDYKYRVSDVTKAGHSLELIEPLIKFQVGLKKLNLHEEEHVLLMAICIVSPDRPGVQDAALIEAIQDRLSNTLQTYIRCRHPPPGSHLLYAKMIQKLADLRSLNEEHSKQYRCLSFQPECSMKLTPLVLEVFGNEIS
The experiment can be described thus: Activation of VDR in human DaOY cells assessed as upregulation of Cyp24A1 mRNA expression at 5 uM after 48 hrs by RT-PCR analysis relative to DMSO-treated control. The essentials:
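Cyp24A1 mRNA measured after 48 h exposure to analogue and normalized to ActinB, expressed relative to DMSO vehicle-treated cells (set as 1.0). Single concentrations tested were 2.5, 5 or 10 μM.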

Experiment [4] deals with T2, Vitamin D3 receptor (Mus musculus) (UniProt P48281).
T2 sequence (whole entry): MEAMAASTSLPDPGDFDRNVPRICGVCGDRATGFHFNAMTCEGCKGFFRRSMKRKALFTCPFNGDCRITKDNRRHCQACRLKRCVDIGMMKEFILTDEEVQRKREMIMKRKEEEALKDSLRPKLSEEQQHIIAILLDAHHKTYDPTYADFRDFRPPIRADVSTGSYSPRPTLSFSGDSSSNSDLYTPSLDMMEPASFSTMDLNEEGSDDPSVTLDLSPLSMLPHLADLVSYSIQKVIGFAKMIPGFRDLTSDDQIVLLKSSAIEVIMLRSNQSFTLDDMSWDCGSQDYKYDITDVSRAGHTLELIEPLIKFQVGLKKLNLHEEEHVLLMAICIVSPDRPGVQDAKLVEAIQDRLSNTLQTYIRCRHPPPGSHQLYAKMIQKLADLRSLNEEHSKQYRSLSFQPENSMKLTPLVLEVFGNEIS
The experiment can be described thus: Activation of VDR in mouse M210B4 cells assessed as upregulation of Cyp24A1 mRNA expression at 5 uM after 24 hrs by RT-PCR analysis relative to DMSO-treated control. The essentials:
(§3)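 Cyp24A1 mRNA normalized to ActinB and expressed relative to DMSO vehicle (set to 1.0). Cells treated for 24 h at 5 μM (some agents at 1 μM).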

Experiment [5] in a line: Inhibition of Hedgehog signaling in mouse C3H10T1/2 cells assessed as downregulation of Gli1 mRNA expression after 24 hrs by RT-PCR analysis. The conditions noted are these: C3H 10T1/2, 24 h. In a few lines: as §2
Experiment [6] in a line: Inhibition of Hedgehog signaling in mouse C3H10T1/2 cells assessed as downregulation of Gli1 mRNA expression at 5 uM after 24 hrs by RT-PCR analysis relative to 20(S)-hydroxycholesterol and 22(S)-hydroxycholesterol. The conditions noted are these: C3H 10T1/2. In a few lines: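 Endogenous Gli1 mRNA measured after 24 h at 5 μM and normalized to ActinB with DMSO vehicle set to 1.0. Cells stimulated with 20(S)-hydroxycholesterol plus 22(S)-hydroxycholesterol (5 μM each) define 100% pathway activity, and the analogue effect is given as % of this level.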

Experiment [7] can be described thus: Inhibition of Hedgehog signaling in mouse C3H10T1/2 cells assessed as downregulation of Ptch mRNA expression after 24 hrs by RT-PCR analysis. The conditions noted are these: C3H 10T1/2, 24 h. The essentials:
as §2

Experiment [8] in a line: Inhibition of Hedgehog signaling in mouse M210B4 cells assessed as downregulation of Gli1 mRNA expression at 10 uM after 24 hrs by RT-PCR analysis relative to 20(S)-hydroxycholesterol and 22(S)-hydroxycholesterol. The essentials: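 M2-10B4 murine bone marrow stromal cells, Hh-responsive, treated for 24 h. Gli1 mRNA normalized to ActinB. Positive control 20(S)-hydroxycholesterol:22(S)-hydroxycholesterol (5 μM each) set as 100% pathway signaling. Values given as % of this level.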

Experiment [9] can be described thus: Inhibition of Hedgehog signaling in human DaOY cells assessed as downregulation of Gli1 mRNA expression after 48 hrs by RT-PCR analysis. In a few lines:
as §1

A short description of experiment [10]: Inhibition of Hedgehog signaling in mouse M210B4 cells assessed as downregulation of Ptch mRNA expression after 24 hrs by RT-PCR analysis. The conditions noted are these: M210B4, 24 h. The essentials: as §2
In experiment [11] the target is T2, Vitamin D3 receptor (Mus musculus). The experiment can be described thus: Activation of VDR in mouse C3H10T1/2 cells assessed as upregulation of Cyp24A1 mRNA expression at 5 uM after 24 hrs by RT-PCR analysis relative to DMSO-treated control. The conditions noted are these: C3H 10T1/2. The essentials:
as §3

The target is the same in experiment [12]. The experiment can be described thus: Activation of VDR in mouse ASZ001 cells assessed as upregulation of Cyp24A1 mRNA expression at 5 to 10 uM after 48 hrs by RT-PCR analysis. In a few lines:
(§4)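 Cells exposed to compound for 48 h; Cyp24A1 mRNA expression measured and expressed relative to DMSO vehicle-treated cells, set as 1.0.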

Experiment [13] shares this target. The experiment can be described thus: Activation of VDR in mouse ASZ001 cells assessed as upregulation of Cyp24A1 mRNA expression at =< 2.5 uM after 48 hrs by RT-PCR analysis. In a few lines: as §4

The source made the active and inactive calls. No cut-off for these calls is given here.

We go through one compound from ChEMBL document CHEMBL2406952, “Identification of vitamin d3-based hedgehog pathway inhibitors that incorporate an aromatic a-ring isostere” (ACS Med Chem Lett, 2013).

For the compound `C=C1CC[C@H](O)C/C1=C/C=C1\CCC[C@]2(C)[C@@H]([C@H](C)CCCC(C)C)CC[C@@H]12` [CHOLECALCIFEROL], the IC50 (as a rule, the midpoint of a concentration-inhibition curve) in experiment [1] was 2.1 µM; in experiment [2], over 10 µM; in [5], 4.1 µM; in experiment [7] it was 2.9 µM; in [9] it was over 10 µM; in experiment [10], over 10 µM. The fold change (FC) in experiment [3] was 149; in experiment [4], 274; in experiment [11] it was 8340. The Gli1 mRNA level (% of OHC control) in [6] worked out at 35.7%. Besides, the inhibition (usually the change of the read-out against control, counted positive when it falls) in experiment [8] came out at 53%. Further, the result in experiment [12] and in [13] was Active.
